The nature of experiment [1]: Binding affinity to synthetic poly(dA):poly(rU) DNA:RNA hybrid assessed as melting temperature at 2.2 uM. An outline of the steps: (§1)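 Thermal denaturation of each nucleic acid (20 µM/bp) with ligand at 2.2 µM, with melting temperatures read from UV and CD melting profiles. ΔTm is taken against the ligand-free Tm0.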
Experiment [2] is described as follows: Binding affinity to synthetic poly(dA-dT):poly(dA-dT) DNA:DNA duplex assessed as association constant at 20 degC. Summed up:
(§2)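 Apparent association constant is estimated from the UV/CD melting-temperature shift (Eq. 1). Binding stoichiometry n comes from fluorescence titrations, duplex melting enthalpy from DSC, and free ligand is taken as half the total. The value is extrapolated to 20 °C by integrated van't Hoff using dilution-corrected excess-site ITC enthalpies (15, 20, 25 °C) and derived ΔCp. Buffer: 10 mM sodium cacodylate, 0.5 mM EDTA, 100 mM NaCl, pH 5.5.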

Experiment [3] in a line: Binding affinity to synthetic poly(rA):poly(rU) RNA:RNA duplex assessed as melting temperature at 2.2 uM. An outline of the steps: as §1
Experiment [4] is described as follows: Binding affinity to synthetic poly(dA):poly(rU) DNA:RNA hybrid assessed as association constant at 20 degC. Summed up: as §2
Experiment [5] in a line: Binding affinity to synthetic poly(rA):poly(rU) DNA:RNA hybrid assessed as association constant at 20 degC. An outline of the steps: as §2
A short description of experiment [6]: Binding affinity to synthetic poly(dA-dT):poly(dA-dT) DNA: DNA duplex assessed as melting temperature at 2.2 uM. An outline of the steps: as §1
The nature of experiment [7]: Binding affinity to synthetic poly(rA):poly(rU) RNA duplex assessed as association constant at 20 degC.
For experiment [8], the system named is DNA. The experiment can be described thus: Binding affinity to calf thymus DNA assessed as melting temperature at 2.2 uM. The experiment is classed as nucleic-acid assay. As to conditions: Bos taurus. Summed up:
as §1

Experiment [9] can be described thus: Binding affinity to synthetic poly(dG):poly(dC) DNA:DNA duplex assessed as melting temperature at 2.2 uM. An outline of the steps: as §1
Experiment [10] can be described thus: Binding affinity to synthetic poly(dA):poly(dT) DNA:DNA duplex assessed as melting temperature at 2.2 uM. An outline of the steps: as §1
Experiment [11] in a line: Binding affinity to synthetic A-site RNA assessed as change in melting temperature at 2.2 uM. Summed up:
as §1

A short description of experiment [12]: Binding affinity to synthetic poly(dA): 2poly(dT) DNA:DNA duplex assessed as change in melting temperature at 2.2 uM. Summed up: as §1
The nature of experiment [13]: Binding affinity to synthetic poly(dA):poly(dT) DNA:DNA duplex assessed as change in melting temperature at 2.2 uM. An outline of the steps:
as §1

Experiment [14] in a line: Binding affinity to synthetic poly(rA):poly(rU) RNA:RNA duplex assessed as change in melting temperature at 2.2 uM. An outline of the steps:
as §1

Experiment [15] can be described thus: Binding affinity to synthetic poly(dA):poly(rU) DNA:RNA hybrid assessed as change in melting temperature at 2.2 uM. Summed up:
as §1

The nature of experiment [16]: Binding affinity to synthetic poly(dA-dT):poly(dA-dT) DNA:DNA duplex assessed as change in melting temperature at 2.2 uM. Summed up: as §1
A short description of experiment [17]: Binding affinity to synthetic poly(dA):2poly(dT) DNA:DNA duplex assessed as melting temperature at 2.2 uM. Summed up: as §1
Experiment [18] concerns DNA. The experiment can be described thus: Binding affinity to calf thymus DNA assessed as change in melting temperature at 2.2 uM. Particulars: Bos taurus. The experiment is classed as nucleic-acid assay. Summed up: as §1
A short description of experiment [19]: Binding affinity to synthetic poly(rA):poly(dT) DNA:RNA hybrid assessed as change in melting temperature at 2.2 uM. An outline of the steps: as §1
Experiment [20] is described as follows: Binding affinity to synthetic A-site RNA assessed as melting temperature at 2.2 uM. An outline of the steps: as §1
Experiment [21] is described as follows: Binding affinity to synthetic poly(rA):poly(dT) DNA:RNA hybrid assessed as melting temperature at 2.2 uM. Summed up:
as §1

Some results are limits rather than exact numbers.

`CC[n+]1c(-c2ccccc2)c2cc(N)ccc2c2ccc(N)cc21`: the Tm in [1] worked out at 61.8 °C; in experiment [3], 64.2 °C; in [6] it was 63.2 °C. Also, the results for the Ka in experiment [2], in [4] and in experiment [5] were 2 ×10⁵ /M, 9.3 ×10⁶ /M and 1.8 ×10⁶ /M, respectively.

Consider `NC[C@@H]1O[C@H](O[C@H]2[C@@H](O)[C@H](O[C@@H]3[C@@H](O)[C@H](N)C[C@H](N)[C@H]3O[C@H]3O[C@H](CN)[C@@H](O)[C@H](O)[C@H]3N)O[C@@H]2CO)[C@H](N)[C@@H](O)[C@@H]1O`, for which the Ka in experiment [7] is 2.6 ×10⁷ /M; in [2] it was 7 ×10⁴ /M; in experiment [4], 9.9 ×10⁶ /M. For the same molecule, the Tm in [1] was 65.8 °C; in [3], 64.7 °C; in experiment [6], 62.9 °C.

As usually defined, the ΔTm is the change in melting temperature against a reference sample. `C[n+]1c(-c2ccc(C(=O)NCCSC[C@H]3O[C@@H](O[C@@H]4[C@@H](O)[C@H](N)C[C@H](N)[C@H]4O[C@H]4O[C@H](CN)[C@@H](O)[C@H](O)[C@H]4N)[C@H](O)[C@@H]3O[C@H]3O[C@@H](CN)[C@@H](O)[C@H](O)[C@H]3N)cc2)c2cc(N)ccc2c2ccc(N)cc21`: the results for the Ka in experiment [7], in experiment [2] and in [4] were 2.1 ×10⁹ /M, 1 ×10⁶ /M and 4.8 ×10¹⁰ /M, respectively. Moreover, the Tm was 90.5 °C in experiment [1]; more than 95 °C in the experiment on DNA [8]; more than 95 °C in experiment [9]; 76.1 °C in [10]; 77 °C in [3]; 66.2 °C in experiment [6]. For the same molecule, the Tm in experiment [17] stood at 75.9 °C; in experiment [20], 79.8 °C; in experiment [21], 82.4 °C. The ΔTm was found to be 8.1 °C in experiment [11]; 7.7 °C in [12]; 7.7 °C in experiment [13]; 34.3 °C in experiment [14]; 46.9 °C in experiment [15]; 7.4 °C in [16]. Also, the figures for the ΔTm (in the experiment on DNA [18]; in experiment [19]) were more than 8.1 °C and 20.1 °C, respectively.

The record behind these values is ChEMBL document CHEMBL1155073, “Molecular recognition of a DNA:RNA hybrid: sub-nanomolar binding by a neomycin-methidium conjugate” (Bioorg Med Chem Lett, 2008).
